Data from ChEMBL document CHEMBL1146446, “Cytotoxic and antiplatelet aggregation principles from Aglaia elliptifolia” (J Nat Prod, 1997).
Values after ≈ are worked out from the molar mass of the structure shown.

Experiments:
P388 [1] = assay: Cytotoxicity against mouse P388 cells; format: functional, cell-based
[2] = Antiplatelet aggregation activity against arachidonic acid-induced rabbit platelet assessed as platelet aggregation at 100 ug/mL relative to control; format: functional, Oryctolagus cuniculus
In short: (§1)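 Blood from rabbit marginal ear vein was mixed with EDTA to a final 6 mM. It was spun at 90g for 10 min at room temperature to give platelet-rich plasma, then at 500g for 10 min. Platelets were preincubated with sample or 0.5% DMSO for 1 min at 37 °C, then triggered with ADP, arachidonic acid, collagen (10 µg/mL) or PAF (2 ng/mL). Mean ± S.D.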

TE-671 = assay: Cytotoxicity against human TE671 cells; format: functional, cell-based
[3] = Antiplatelet aggregation activity against collagen-induced rabbit platelet assessed as platelet aggregation at 100 ug/mL relative to control; format: functional, Oryctolagus cuniculus; in short: as §1
RPMI-7951 = assay: Cytotoxicity against human RPMI7951 cells; format: functional, cell-based
[4] = Antiplatelet aggregation activity against ADP-induced rabbit platelet assessed as platelet aggregation at 100 ug/mL relative to control; format: functional, Oryctolagus cuniculus; in short: as §1
KB = assay: Cytotoxicity against human KB cells; format: functional, cell-based
HCT-8 = assay: Cytotoxicity against human HCT8 cells; format: functional, cell-based
A549 = assay: Cytotoxicity against human A549 cells; format: functional, cell-based
[5] = Antiplatelet aggregation activity against platelet activating factor-induced rabbit platelet assessed as platelet aggregation at 100 ug/mL relative to control; format: functional, Oryctolagus cuniculus; in short: as §1
P388 [6] = assay: In vivo cytotoxic activity against mouse P388 cells at 1 mg/kg relative to control; format: functional

In the case of `COC(=O)[C@H]1[C@@H](O)[C@@]2(O)c3c(OC)cc(OC)cc3O[C@@]2(c2ccc(OC)cc2)[C@@H]1c1ccccc1` [AGLAFOLIN], the IC50 (P388 [1]) is reported as 2 ng/mL (≈ 0.00406 µM), the Activity [2] is reported as 0% and the IC50 (TE-671) is reported as 1 ng/mL (≈ 0.00203 µM). It also gave an Activity [3] of 88.6%, an IC50 (RPMI-7951) of 1 ng/mL (≈ 0.00203 µM) and an Activity [4] of 85.2%. For the same compound, the IC50 (KB) was 1 ng/mL (≈ 0.00203 µM), the IC50 (HCT-8) was 5 ng/mL (≈ 0.0102 µM) and the IC50 (A549) was 1 ng/mL (≈ 0.00203 µM). For the same compound, the Activity [5] was 0%.

In the case of `COc1cccc2c1C(=O)c1c(O)c3c(c(O)c1C2=O)C[C@@](O)(C(=O)CO)C[C@@H]3O[C@H]1C[C@H](N)[C@H](O)[C@H](C)O1.Cl` [DOXORUBICIN HYDROCHLORIDE], the IC50 (HCT-8) is reported as 300 ng/mL and the IC50 (A549) is reported as 150 ng/mL.

Compound `COc1cc([C@@H]2c3cc4c(cc3[C@@H](O[C@@H]3O[C@@H]5CO[C@@H](C)O[C@H]5[C@H](O)[C@H]3O)[C@H]3COC(=O)[C@H]23)OCO4)cc(OC)c1O` [ETOPOSIDE] has an IC50 (P388 [1]) of 2620 ng/mL (≈ 4.45 µM) and an IC50 (KB) of 120 ng/mL (≈ 0.204 µM).

`COc1ccc([C@@]23Oc4cc(OC)cc(OC)c4[C@]2(O)[C@H](O)[C@H](C(=O)N(C)C)[C@H]3c2ccccc2)cc1` [ROCAGLAMIDE] gave an IC50 (P388 [1]) of 5 ng/mL (≈ 0.00989 µM), an Activity [2] of 90.5% and an IC50 (TE-671) of 6 ng/mL (≈ 0.0119 µM). For the same compound, the Activity [3] was 83.8%, the IC50 (RPMI-7951) was 2 ng/mL (≈ 0.00396 µM) and the Activity [4] was 77.6%. For the same compound, the IC50 (KB) was 6 ng/mL (≈ 0.0119 µM), the IC50 (HCT-8) was 7 ng/mL (≈ 0.0138 µM) and the IC50 (A549) was 6 ng/mL (≈ 0.0119 µM). It also gave a T/C (P388 [6]) of 156% and an Activity [5] of 85.5%.

Compound `COc1cc2ccc(=O)oc2cc1O` [SCOPOLETIN] has an Activity [2] of 79.2%, an Activity [3] of 79.2% and an Activity [4] of 65.3%. It also gave an IC50 (KB) of 4000 ng/mL (≈ 20.8 µM) and an Activity [5] of 90.5%.

`CC[C@]1(O)C[C@@H]2CN(CCc3c([nH]c4ccccc34)[C@@](C(=O)OC)(c3cc4c(cc3OC)N(C)[C@H]3[C@@](O)(C(=O)OC)[C@H](OC(C)=O)[C@]5(CC)C=CCN6CC[C@]43[C@@H]65)C2)C1.O=S(=O)(O)O` [VINBLASTINE SULFATE] showed an IC50 (HCT-8) of 5 ng/mL and an IC50 (A549) of 2 ng/mL.
